From PubChem BioAssay
This excerpt belongs to a sample that is enriched for hits.
RORa inhibitor: blocks the human nuclear receptor RORA; actives 0.43% (n = 65,000); CHO-K1 Gal4-RORA LBD luciferase reporter, luminescence; AID 561; inhibition, % at 10 µM;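 active = inhibition above the mean of all tested compounds plus 3 SD, cut at about 52% in these data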
Target sequence (P35398 whole entry, looked up, the tested form may be a part): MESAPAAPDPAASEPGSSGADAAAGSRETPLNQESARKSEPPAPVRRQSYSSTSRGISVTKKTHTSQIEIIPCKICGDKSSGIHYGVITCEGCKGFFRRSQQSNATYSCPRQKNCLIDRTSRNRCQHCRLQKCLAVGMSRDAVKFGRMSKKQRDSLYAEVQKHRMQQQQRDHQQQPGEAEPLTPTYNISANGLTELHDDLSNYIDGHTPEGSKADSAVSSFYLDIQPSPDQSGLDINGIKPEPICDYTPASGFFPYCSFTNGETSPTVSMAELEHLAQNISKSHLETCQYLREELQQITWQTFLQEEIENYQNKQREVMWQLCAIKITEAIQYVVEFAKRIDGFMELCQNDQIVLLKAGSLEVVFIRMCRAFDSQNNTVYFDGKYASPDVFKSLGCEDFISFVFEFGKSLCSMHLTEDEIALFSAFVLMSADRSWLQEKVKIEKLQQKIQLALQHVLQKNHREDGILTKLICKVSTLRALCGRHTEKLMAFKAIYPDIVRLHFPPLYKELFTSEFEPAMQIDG
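Material: transiently transfected CHO-K1 cells, Gal4-DBD/human RORA-LBD fusion plus 5xGal4-luciferase reporter; doses: single concentration per compound, 10 µM final; incubation: 20 h at 37 °C; detection: luminescence from basal luciferase reporter expression; read-out: % inhibition of basal luciferase versus +RORA/-RORA DMSO controls; replication: tested once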
Hits are given with their value.

Results for COc1cccc(N2CCN(c3ncnc4c3[nH]c3ccccc34)CC2C)c1 (configuration not stated) ?
RORa inhibitor: 95

Results for Cc1ccc2[nH]c3c(N4CCN(Cc5ccc6c(c5)OCO6)CC4)ncnc3c2c1 ?
RORa inhibitor: 81.6

What do the screens show for `c1nc(N2CCN(Cc3ccc4c(c3)OCO4)CC2)c2[nH]cnc2n1`?
RORa inhibitor: inactive

Results for CN1C=CC(=C2C(=O)c3ccccc3C2=O)C=C1 ?
RORa inhibitor: inactive

What do the screens show for `Cc1ccccc1C(=O)/C=C1\NC(=O)CS1`?
RORa inhibitor: inactive

How did COC(=O)c1ccc(S(=O)(=O)N(Cc2cc3cc4c(cc3[nH]c2=O)OCO4)C2CCCCC2)cc1 do in these assays?
RORa inhibitor: inactive

Results for CCOC(=O)Cc1csc(NC(=O)CSc2nc3cccnc3n2CC)n1 ?
RORa inhibitor: inactive

What do the screens show for `O=C(Cc1ccccc1)Nc1c(C(=O)N2CCOCC2)cnn1-c1ccccc1`?
RORa inhibitor: inactive

How did COC(=O)CCC(=O)Nc1cccc(Br)c1 do in these assays?
RORa inhibitor: inactive

How did CCOC(=O)c1cccc(NC(=O)C(NS(=O)(=O)c2ccc3c(c2)CCN3C(C)=O)C(C)C)c1 (configuration not stated) do in these assays?
RORa inhibitor: inactive

What do the screens show for `NC(=O)NC1CCCc2c1[nH]c1ccc(Cl)cc21` (configuration not stated)?
RORa inhibitor: inactive

Results for c1ccc(-c2cccc(-c3ccccn3)n2)nc1 ?
RORa inhibitor: 64.2

How did CC(C)CCn1nnnc1C(c1ccc(N(C)C)cc1)N1CCN(C(=O)c2ccco2)CC1 (configuration not stated) do in these assays?
RORa inhibitor: inactive

How did O=C(Cn1c(=O)sc2ccccc21)NCc1ccco1 do in these assays?
RORa inhibitor: inactive

How did c1ccc(CN2CCN(c3ncnc4c3[nH]c3ccccc34)CC2)cc1 do in these assays?
RORa inhibitor: 67

Results for COc1cc(C)c2occ(/C(C)=N\O)c2c1 ?
RORa inhibitor: inactive

What do the screens show for `CC(=O)c1c(N2CCN(Cc3ccc4c(c3)OCO4)CC2)nc(=S)n(-c2ccccc2)c1C`?
RORa inhibitor: inactive

What do the screens show for `CC1CCc2ccccc2N1C(=O)c1cccs1` (configuration not stated)?
RORa inhibitor: inactive

What do the screens show for `CCn1c(SCC(=O)c2c(N)n(C)c(=O)n(C)c2=O)nc2sc(C)c(C)c2c1=O`?
RORa inhibitor: inactive

How did Cc1noc(C)c1C(=O)OCC(=O)c1cc(C)n(Cc2ccccc2Cl)c1C do in these assays?
RORa inhibitor: inactive

Results for CCN1C=CC(=C2C(=O)c3ccccc3C2=O)C=C1 ?
RORa inhibitor: 67

How did COc1ccccc1-c1cc(C(F)(F)F)nc(S(=O)(=O)CCCC(=O)Nc2cc(C)on2)n1 do in these assays?
RORa inhibitor: 70

Results for COc1ccc(C2(C(=O)NCC3CCCO3)CCOCC2)cc1 (configuration not stated) ?
RORa inhibitor: inactive

How did C=CCn1c(COc2ccccc2)nnc1SCC(=O)Nc1ccc(S(N)(=O)=O)cc1 do in these assays?
RORa inhibitor: inactive

What do the screens show for `CCOC(=O)c1sc2ncn(/N=C/c3ccccn3)c(=O)c2c1C`?
RORa inhibitor: inactive

How did Cc1ccccc1S(=O)(=O)Cc1ccc(C(=O)NCCCOC(C)C)o1 do in these assays?
RORa inhibitor: inactive

Results for CCOC(=O)Cc1cc(=O)n2[nH]c(C)c(-c3ccccc3)c2n1 ?
RORa inhibitor: inactive

What do the screens show for `COc1cccc2c(=O)n(CC(=O)N3CCN(c4ccccc4)CC3)ccc12`?
RORa inhibitor: inactive

How did Nc1cc(C2CCCC2)nn1-c1ccccc1 do in these assays?
RORa inhibitor: inactive

What do the screens show for `C=C(C)C(C)(C#CCN1CCCC1)OC(C)=O` (configuration not stated)?
RORa inhibitor: inactive

What do the screens show for `Cc1ccnc(NC(=O)Nc2ccc(F)cc2)c1`?
RORa inhibitor: inactive

How did CC(C)NC(=O)c1cc(=O)n(C)c(=O)n1C do in these assays?
RORa inhibitor: inactive

Results for COCCNC(=O)c1sc2ncn(CC(=O)N3CCCCC3)c(=O)c2c1C ?
RORa inhibitor: inactive

How did COc1ccc2[nH]c(=O)c3c(c2c1)OC(C)(C)C=C3 do in these assays?
RORa inhibitor: 57.7

How did Cc1cc(C)n(-c2ncnc3c2oc2ccccc23)n1 do in these assays?
RORa inhibitor: inactive

Results for CC(C)=CCC(C)(C)CNC(=O)NC1CCCCC1 ?
RORa inhibitor: inactive

What do the screens show for `N#CN=C1SCCS1`?
RORa inhibitor: inactive

How did COCCn1nnnc1C(c1ccc(C)cc1)N1CCN(Cc2ccc3c(c2)OCO3)CC1 (configuration not stated) do in these assays?
RORa inhibitor: inactive

Results for c1c2c(cc3sc(N4CCOCC4)nc13)OCCO2 ?
RORa inhibitor: 68.9

Results for COc1cccc(-n2c(SC)nnc2-c2cnccn2)c1 ?
RORa inhibitor: inactive

What do the screens show for `CCOc1ccc2nc(N3CCCC(C(=O)NCCCN4CCOCC4)C3)sc2c1` (configuration not stated)?
RORa inhibitor: inactive
